Measured values taken from ChEMBL document CHEMBL5346868 (Eur J Med Chem, 2023).

Key:
Enterovirus A71 [1] = test: Antiviral activity against human enterovirus 71; assay type: functional, organism-based; settings: Enterovirus A
Enterovirus A71 [2] = test: Antiviral activity against human enterovirus 71 87-2008; assay type: functional, organism-based; settings: Enterovirus A
[3] = Cytotoxicity against african green monkey Vero E6 cells by MTS assay; assay type: toxicity, cell-based, Vero C1008; settings: chlorocebus sabaeus
Method in brief: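 Cytotoxicity is measured on treated, uninfected Vero E6 cells in parallel with the antiviral assays, using a standard MTS assay. CC50 is the concentration causing a 50% adverse effect on host cells.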

SARS-CoV-2 = test: Antiviral activity against SARS-CoV-2 BetaCoV/Belgium/GHB-03021/2020 infected in african green monkey Vero cells assessed as decline in virus induced cytopathogenicity measured after 4 days by argon laser scanning microscopic analysis; assay type: functional, organism-based; settings: Severe acute respiratory syndrome coronavirus 2, BetaCoV/Belgium/GHB-03021/2020, Vero, 96 h
Enterovirus A71 [4] = test: Antiviral activity against human enterovirus 71 BrCr infected in human RD cells measured by colorometric based MTS/PMS method; assay type: functional, organism-based; settings: Enterovirus A
Method in brief: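 EV71 BrCr in confluent RD cells (MEM, 10% heat-inactivated FBS) infected with ~100 CCID50 and given a compound dilution series. Incubation was 3 days at 37 °C, 5% CO2, with residual viability read by MTS. EC50 is the concentration giving 50% antiviral effect. Toxicity was run in parallel on treated uninfected cells. Values are means of ≥2 independent experiments.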

Zika virus = test: Antiviral activity against ZIKV MR766 infected in african green monkey Vero E6 cells assessed as decline in virus induced cytopathogenicity measured after 5 days by MTS based microscopic analysis; assay type: functional, organism-based; settings: MR766, Vero C1008, 120 h
Method in brief: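 Vero E6 cells (10^4/well) are seeded in MEM with 2% FCS and left to adhere overnight. Cells are then infected with ZIKV MR766 (passaged in C6/36 cells) and given 2-fold serial compound dilutions. After 5 days, CPE is scored by MTS and by microscopy of fixed, stained cells. EC50 is the 50% antiviral effect.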

[5] = Cytotoxicity against human RD cells by MTS assay; assay type: toxicity, cell-based
Method in brief: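 Treated, uninfected RD or HeLa cells are run alongside the matching enterovirus CPE assays, with viability read by MTS. CC50 is the concentration giving a 50% adverse effect on host cells.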

[6] = Selectivity index, ratio of CC50 for human RD cells to EC50 for antiviral activity against human Enterovirus 71; assay type: toxicity; settings: read-out: Ratio CC50/EC50
Method in brief: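 SI is calculated as CC50 on uninfected RD cells divided by EC50 in the 3-day EV71 BrCr CPE-reduction MTS assay.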

Enterovirus A71 [7] = test: Antiviral activity against human Enterovirus 71 BrCr infected in human RD cells assessed as reduction of virus induced cytopathic effect incubated for 3 days by MTS assay; assay type: functional, organism-based; settings: Enterovirus A, 72 h
Method in brief: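 Confluent RD cells (EMEM, 10% heat-inactivated FBS) are infected with ~100 CCID50 of EV71 BrCr and treated with a compound dilution series. After 3 days at 37 °C, 5% CO2, residual viability is measured by MTS. EC50 is the concentration giving 50% antiviral effect, from at least 2–3 independent experiments.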

Row | SMILES | EC50 (Enterovirus A71 [1]) | EC50 (Enterovirus A71 [2]) | CC50 [3] | EC50 (SARS-CoV-2) | EC50 (Enterovirus A71 [4]) | EC50 (Zika virus) | CC50 [5] | selectivity ratio [6] | EC50 (Enterovirus A71 [7])
1 | OC[C@H]1O[C@@H](n2cnc3c(NCc4ccccc4)ncnc32)[C@H](O)[C@@H]1O [N6-BENZYLADENOSINE] | 0.28 µM |  |  |  |  |  |  |  | 
2 | CCC(CC)COC(=O)[C@H](C)N[P@](=O)(OC[C@H]1O[C@@](C#N)(c2ccc3c(N)ncnn23)[C@H](O)[C@@H]1O)Oc1ccccc1 |  | 0.991 µM | > 10 µM | 0.058 µM |  |  |  |  | 
3 | OC[C@H]1O[C@@H](n2cnc3c(NCc4cccc(C(F)(F)F)c4)ncnc32)[C@H](O)[C@@H]1O |  |  | > 100 µM | > 100 µM | 0.068 µM | > 100 µM | > 100 µM | > 2770 | 0.036 µM
